{"source": "paper PMC8686831", "about": "(Molecular pharmaceutics, 2021)", "key": {"[1]": {"system": "HCT116 p53^−/− subcutaneous xenograft tumors", "experiment": "Survival study in subcutaneous xenograft mice", "format": "in vivo, athymic nude mice", "outline": "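Nude mice carried s.c. HCT116 p53+/+ or p53−/− xenografts (10^6 cells, 1:1 media/matrigel). At a mean tumor volume of 100 ± 10 mm3 they were randomized. Dosing was i.v. every 3–4 days for 5 cycles: approximately 74 MBq test compound in 100 μL 30% PEG300 vehicle, or vehicle alone. The p53−/− study added a stable-iodine analogue cohort (approx. 80 μg/kg). Weights were taken daily. Endpoints: distress, significant weight loss, tumor >800 mm3, or ulceration >5 mm.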"}, "[2]": {"system": "healthy athymic nude mice", "experiment": "^127I-PARPi toxicity study in healthy mice", "format": "in vivo", "conditions": "2.05 mg/kg intravenously"}}}
{"smiles": "O=C(c1cccc([127I])c1)N1CCN(C(=O)c2cc(Cc3n[nH]c(=O)c4ccccc34)ccc2F)CC1", "note": "[^127I-PARPi]", "values": [{"measurement": "Effect on overall / median survival compared to vehicle", "setting": "[1]", "result": "No significant increase in median survival"}, {"measurement": "Improvement of median survival compared to vehicle control group", "setting": "[1]", "result": "+26%"}, {"measurement": "Median survival (weeks)", "setting": "[1]; i.v., ^123I-MAPi 74 MBq or ^127I-PARPi approx. 80 μg/kg, every 3–4 days, 5 cycles", "result": 3.071, "unit": "weeks"}, {"measurement": "Toxicity (immunohistochemical and blood chemistry analysis)", "setting": "[2]; healthy mice", "result": "no toxicity was observed"}, {"measurement": "Markers associated with liver toxicity (ALP, ALT, AST)", "setting": "[2]; vs. vehicle", "result": "no significant variation compared to vehicle cohorts"}]}
